These results are taken from ChEMBL document CHEMBL1143599, “Design, synthesis, and antiviral activity of adenosine 5'-phosphonate analogues as chain terminators against hepatitis C virus” (J Med Chem, 2005).

Format in all cases: functional
Data set [1] has as its target RNA-directed RNA polymerase (Hepacivirus hominis) (UniProt O39930). In words: Ratio of steady state kinetic constant and incorporation efficiency for Hepatitis C Virus NS5BRdRp. The gist of the method: (§1)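 HCV NS5B, C-terminal His-tag with 21-residue truncation, 1 µM. Template 5′-AAAAAAAUGC-3′ and [5′-33P]GpC primer each at 20 µM. Buffer 50 mM HEPES pH 7.3, 10 mM DTT, 5 mM MgCl2; 15 min at 30 °C. Substrate varied from Km/2 to 10Km; EDTA quench, denaturing urea-PAGE. Initial velocities fitted to Michaelis-Menten for Km and Vmax; efficiency taken as Vmax/Km.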

Data set [2] deals with Nc1ncnc2c1ncn2[C@@H]1O[C@H](COP(=O)(O)OP(=O)(O)OP(=O)(O)O)[C@@H](O)[C@H]1O. In words: Incorporation efficiency for Hepatitis C Virus NS5BRdRp. The following applies: Hepacivirus hominis. The gist of the method:
as §1

The test system is the same in data set [3]. In words: Steady-state kinetic constant for Hepatitis C Virus NS5BRdRp. The following applies: Hepacivirus hominis. An outline of the steps: as §1

On to `Nc1ncnc2c1ncn2[C@@H]1O[C@H](CCP(=O)(O)OP(=O)(O)OP(=O)(O)O)[C@@H](O)[C@H]1O`, for which the Ratio in data set [1] stood at 0.00019.

Consider `Nc1ncnc2c1ncn2[C@@H]1O[C@H](COP(=O)(O)OP(=O)(O)OP(=O)(O)O)[C@@H](O)[C@H]1O`, for which, in data set [1], the Ratio came out at 0.0017.

A word on the Vmax: it is the top rate of the reaction or transport when substrate is in excess. As usually defined, the Km is the substrate concentration at which the rate is half of its maximum. As to “RNA-directed RNA polymerase (Hepacivirus hominis), O39930”, the maximal velocity (Vmax) in data set [2] amounted to 0.23 µM/min. Besides, the Km in data set [3] turned out to be 133 µM.

Consider `Nc1ncnc2c1ncn2[C@@H]1O[C@H](OCP(=O)(O)OP(=O)(O)OP(=O)(O)O)[C@@H](O)[C@H]1O`, for which, in data set [1], the Ratio is 1.2e-05.
